ChEMBL document CHEMBL3232996, “Synthesis and biological evaluation of novel (123)I-labeled 4-(4-iodophenyl)butanoyl-L-prolyl-(2S)-pyrrolidines for imaging prolyl oligopeptidase in vivo” (Eur J Med Chem, 2014)

What was measured:
[1] = tested on: Mus musculus; experiment: Biodistribution in C57Bl/6JRccHsd mouse testis at 2.86 +/- 1.26 MBq, iv measured at 80 mins post dose pretreated with 50 umol/kg, ip prolyl oligopeptidase inhibitor KYP-2047 10 mins before compound dosing by SPECT analysis; assay type: ADME, organism-based; details: in vivo
Procedure, shortened: (§1)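 Organs excised at 5, 20, 40, 80 or 160 min and radioactivity gamma-counted as %ID/g (brain also as %ID). Blocking groups received KYP-2047 (50 µmol/kg, 10 mL/kg, 1% DMSO in 0.9% NaCl) i.p. 10 min before tracer. Mean ± SD, n = 2–4 per time point. Blocking compared by two-tailed Student's t test.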

[2] = Fraction unbound in iv dosed C57Bl/6JRccHsd mouse plasma measured at 20 mins post dose pretreated with 50 umol/kg, ip prolyl oligopeptidase inhibitor KYP-2047 10 mins before compound dosing by SPECT analysis; assay type: ADME, organism-based
Procedure, shortened: (§2)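 Male mice given 3.6 MBq tracer i.v. via lateral tail vein; blocking groups got POP inhibitor i.p. (50 µmol/kg, 10 mL/kg, 1% DMSO in 0.9% NaCl) 10 min before. Heparinized cardiac blood on ice, gamma-counted, spun 5 min at 2000 g; plasma counted, precipitated with 1.5 volumes acetonitrile, respun; cell-bound, protein-bound and free fractions expressed as % of blood activity; n = 3.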

[3] = tested on: Thyroid gland; experiment: Biodistribution in C57Bl/6JRccHsd mouse thyroid at 2.86 +/- 1.26 MBq, iv measured at 160 mins by SPECT analysis; assay type: ADME, organism-based; details: in vivo; procedure, shortened: as §1
[4] = Plasma protein binding in iv dosed C57Bl/6JRccHsd mouse measured at 80 mins; assay type: ADME, organism-based; details: in vivo; procedure, shortened: as §2
[5] = tested on: Spleen; experiment: Biodistribution in C57Bl/6JRccHsd mouse spleen at 2.86 +/- 1.26 MBq, iv measured at 80 mins by SPECT analysis; assay type: ADME, organism-based; details: in vivo; procedure, shortened: as §1
[6] = Plasma protein binding in human at 2.5 MBq/ml after 2 hrs by HPLC analysis; assay type: ADME, cell-free; details: read-out: PPB (converted)
[7] = Drug uptake in iv dosed C57Bl/6JRccHsd mouse blood cells measured at 40 mins; assay type: ADME, organism-based; details: in vivo
Procedure, shortened: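 Mice got tracer i.v., some after i.p. KYP-2047 (50 µmol/kg) 10 min before. Cardiac blood was collected at 20, 40, 80 or 160 min and spun 5 min at 2000 g into cells and plasma. Plasma was precipitated with acetonitrile and pellet and supernatant were gamma-counted. Activity in cells, protein-bound and free plasma is given as % of total blood activity, n = 3.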

[8] = tested on: Liver; experiment: Biodistribution in C57Bl/6JRccHsd mouse liver at 2.86 +/- 1.26 MBq, iv measured at 80 mins by SPECT analysis; assay type: ADME, organism-based; details: in vivo; procedure, shortened: as §1
[9] = tested on: Mus musculus; experiment: Biodistribution in C57Bl/6JRccHsd mouse testis at 2.86 +/- 1.26 MBq, iv measured at 80 mins by SPECT analysis; assay type: ADME, organism-based; details: in vivo; procedure, shortened: as §1
[10] = tested on: Plasma; experiment: Stability in human plasma at 2.5 MBq/ml up to 120 mins by HPLC analysis; assay type: ADME, cell-free; details: 2 h

Drug uptake [1]: 0.57 % ID/g | fraction unbound at 20 min [2]: 0.47 | Drug uptake [3]: 9.4 % ID/g | PPB [4]: 1% | Drug uptake [5]: 10.56 % ID/g | fraction unbound at 2 h, 2.5 MBq/ml [6]: 0.937 | Drug uptake [7]: 90% | Drug uptake [8]: 20.1 % ID/g | Drug uptake [9]: 0.55 % ID/g | Stability [10]: Stable
SMILES: N#C[C@@H]1CCCN1C(=O)[C@@H]1CCCN1C(=O)CCCc1ccc([123I])cc1
